Out of some 320,000 compounds screened, about 380 (0.12%) were called active. This is one part of a sample in which actives are shown more often than they occur.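 The calls were made as follows: active = percent inhibition above the cutoff of mean plus 3 SD of all tested compounds, set per screening campaign (cut at about 20% in these data); inactive = the rest.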
Each molecule was assayed against Photoreceptor-specific nuclear receptor (Homo sapiens) (UniProt Q9Y5X4) (assay: inhibitors of NR2E3-RetCOR corepressor binding, primary screen, NR2E3 agonist project, biochemical, TR-FRET, GST-NR2E3, biotin-RetCOR (AID 2300;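 also: 0% = DMSO wells and 100% = biotin wells as full block of FRET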)). Details: 1536-well, at 4.78 µM, stronger effect = higher value.
Sequence of Photoreceptor-specific nuclear receptor (Homo sapiens) (Q9Y5X4 whole entry, looked up): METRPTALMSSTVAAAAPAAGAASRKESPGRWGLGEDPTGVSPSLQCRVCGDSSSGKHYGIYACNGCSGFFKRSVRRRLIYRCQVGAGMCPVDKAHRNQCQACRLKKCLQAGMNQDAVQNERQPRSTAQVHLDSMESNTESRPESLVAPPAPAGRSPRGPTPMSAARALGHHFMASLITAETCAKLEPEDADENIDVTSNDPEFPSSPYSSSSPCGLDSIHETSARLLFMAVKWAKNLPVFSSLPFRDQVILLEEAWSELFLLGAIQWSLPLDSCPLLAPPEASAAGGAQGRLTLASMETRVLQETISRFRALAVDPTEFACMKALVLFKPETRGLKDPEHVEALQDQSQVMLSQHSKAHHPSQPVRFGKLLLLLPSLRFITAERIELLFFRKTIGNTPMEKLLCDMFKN
How it was run: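 System: GST-tagged NR2E3 plus biotinylated RetCOR corepressor; Amount: 1.35 nM GST-tagged NR2E3 final; Dosing: single nominal compound dose of 4.8 µM; Schedule: 5 h incubation at 4 °C; Technique: TR-FRET with europium anti-GST and streptavidin-D2, 340 nm excitation; Controls: biotin wells as high control, 0.6% DMSO wells as low control.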

Inhibition of corepressor binding, inactive:
O=C(N[C@@H](Cc1ccccc1)C(=O)OCc1ccccc1)c1nc[nH]c1C(=O)NC1CCNCC1 1.4%
Cc1ccc(CC(=O)Nc2ccc(S(=O)(=O)N3CCOCC3)cc2)cc1C 1.54%
Cc1ccc(C(=O)N/C(=C/c2ccc(-c3cccc([N+](=O)[O-])c3)o2)C(=O)NCCCN(C)C)cc1 -3.84%
COCC(=O)N1CCCC(C(=O)c2ccc(C(F)(F)F)cc2)C1 (stereo not given) 3.84%
CCCOn1c(-n2nc(C)cc2C)nc2ccccc2c1=O -0.33%
CCN(CC)S(=O)(=O)c1ccc(N(C)Cc2cccc(OC)c2OC)nc1 -0.21%
CCN(C(=O)COC(=O)/C=C/c1nc2ccccc2s1)C1CCS(=O)(=O)C1 (stereo not given) -1.91%
O=C(/C=N/O)Nc1ccccc1 -4.21%
Cc1c(Cl)c([N+](=O)[O-])nn1CC(=O)NCCCN1CCOCC1 4.17%
CCOc1ccccc1N(CC(=O)NC1CCCCC1)C(=O)CCCC(=O)Nc1ccccn1 2.15%
CN(C(=O)CSc1nnc(Nc2ccccc2)s1)C1CCS(=O)(=O)C1 (stereo not given) 0.29%
O=c1[nH]c(CCl)nc2cc(-c3ccc(Cl)cc3)sc12 1.58%
CC(=O)N1CCC(C(=O)Nc2nc(-c3ccccc3)ns2)CC1 1.17%
COc1ccc(C(C(=O)NC2CCCCC2)N(C(=O)CCl)c2ccccc2Cl)cc1 (stereo not given) 3.2%
Cc1ccc(Nc2nc(Cl)c(C=O)s2)cc1 3.15%
COc1cccc(-n2cc(C(=O)O)c3ccccc3c2=O)c1 3.78%
COc1ccccc1C(=O)Nc1ccnn1C1CCN(Cc2cnn(C)c2)CC1 -1.2%
Cc1nc(N2CCOCC2)c2c(C)c(C(=O)Nc3ccc(C(F)(F)F)cc3)sc2n1 -0.86%
Cn1cc(CN2CCCC(CO)C2)c(-c2ccc(Oc3ccccc3)cc2)n1 (stereo not given) -0.36%
COc1ccc(-c2cc(C(=O)N/N=C/c3cccnc3)c3ccccc3n2)c(OC)c1 6.06%
O=C(C(Cc1ccccc1)n1cccc1)N1CCN(C2CCCCC2)CC1 (stereo not given) -0.53%
O=C(C1=C(O)C(=O)N(Cc2ccccc2)C1c1ccco1)c1ccco1 (stereo not given) 13%
CCC1(CC)Cc2ccccc2-c2nc(CCl)[nH]c(=O)c21 -2.67%
COC(=O)C1(C)NC(c2ccccc2OC)C2C(=O)N(c3ccccc3)C(=O)C21 (stereo not given) 1.42%
OC(c1ccccc1)c1nccn1Cc1ccccc1 (stereo not given) -1.45%
Cc1cc(NC(=O)Nc2ccccc2[N+](=O)[O-])no1 0.41%
CN(Cc1ccccc1Cl)C(=O)C1CCC(=O)N(CCc2cccc(F)c2)C1 (stereo not given) -0.98%
CCc1ccc(CN(C)C(=O)C2CCC(=O)N(Cc3cccc(OC)c3)C2)nc1 (stereo not given) -4.58%
CC1CCN(S(=O)(=O)c2ccc3c(c2)n(C)c(=O)n3C)CC1 0.8%
CCN1CCN(C(=O)C2(NC(=O)Nc3cccc(F)c3)CCCCC2)CC1 2.38%
O=C(COC(=O)c1ccccc1SCC(=O)NC1CCCCC1)NC1CCCCC1 -5.62%
C=CCn1c(SCc2ccc(Cl)c(Cl)c2)nnc1C(CO)NC(=O)c1ccc(OC)cc1 (stereo not given) -1.93%
CC(C)CCNc1nc(N2CCCC2)c2c(c1C#N)CCN(C)C2 -2.99%
COc1cc(OC)c(C(=O)N2CCCC2)cc1OC 2.23%
Cc1ccc(-c2nc(CSCC(=O)NC3CCN(Cc4ccccc4)CC3)c(C)o2)cc1 1.78%
N#C/C(C(=S)Nc1ccccc1)=C1/NN=C(N2CCOCC2)N1c1ccccc1 -1.05%
CC(C)CCNC(=O)C1CCCN(S(=O)(=O)c2ccc(F)cc2)C1 (stereo not given) 2.4%
COc1ccc2cc(-c3[nH]ncc3CNCCn3nc(C)cc3C)ccc2c1 1.22%
Cc1ccc(S(=O)(=O)NC2(C(F)(F)F)NC(=O)N(CCc3ccccc3)C2=O)cc1 (stereo not given) 1.1%
O=C(COc1ccc2c3c(c(=O)oc2c1)CCCC3)NCC(O)c1ccccc1 (stereo not given) 1.28%
COc1ccc(NC(=O)CSc2nnc(Cc3ccccc3)c(=O)n2N)cc1 -3.17%
COc1ccc(CNC(=O)CN(Cc2ccc(Cl)cc2)S(C)(=O)=O)cc1 -2.12%
COc1ccc(C(=O)OCC(=O)c2ccc(Cl)s2)c(OC)c1OC -1.77%
Cc1nc(SCC(=O)NC2CCCC2)[nH]c(=O)c1C -2.03%
CC(=O)Nc1sc2c(c1C(c1cccc(F)c1)N1CCN(CCO)CC1)CCCC2 (stereo not given) 2.91%
CCOC(=O)c1ccc(NC(=S)N2CCCC2)cc1 0.82%
O=C(COC(=O)c1ccc(NS(=O)(=O)c2cccs2)cc1O)Nc1ccc(F)cc1 0.61%
C/C(=C\c1ccco1)CN1CCC(N2CCC(C(=O)N3CCOCC3)CC2)CC1 -0.38%
COc1ccc(/C=C/C(=O)NC(=S)N2CCCC(C(N)=O)C2)cc1 (stereo not given) 3.08%
CC1C(=O)Nc2ccccc2N1C(=O)c1c(F)cccc1F (stereo not given) 0.31%
CCOc1cc(C(=O)Nc2ccc(S(=O)(=O)Nc3cnc4ccccc4n3)cc2)cc(OCC)c1OCC 0.9%

Inhibition of corepressor binding, active:
COc1cccc(-n2c(=S)[nH]c3c(oc4ccccc43)c2=O)c1 29.2%
O=C(Oc1ccccc1)Oc1ccc2c(c1)oc(=O)c1ccccc12 26%
CC(C)c1ccc(C2C(C(=O)c3ccco3)=C(O)C(=O)N2CC2CCCO2)cc1 (stereo not given) 22.2%
N#Cc1c(N)nc2c3c(sc(=N)c2c1N)NC(=O)CC3c1ccccc1Cl (stereo not given) 27.7%

From PubChem BioAssay AID2300 (The Scripps Research Institute Molecular Screening Center, 2010)
